Bioassay records as filed in PubChem.
PPC-1+TRAIL kill = kills PPC-1 cancer cells in the presence of TRAIL | PPC-1 cells + TRAIL, ATPLite viability luminescence | cell killing (% activity), % at 4 µM or 5 µM | 0.41% of 220,000 active | AID 1443;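 active means cell killing above 50% in the first pass at 4 µM, then a duplicate retest at 5 µM averaging 50% or more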;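 further: plate controls were cells with TRAIL plus DMSO for no effect and medium-only wells lacking cells for full effect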
STAT3 inh = inhibitors of IL-6 induced STAT3 signaling; U3A cells, IL-6 STAT3-luciferase reporter, luminescence; host cell line lacks STAT1; inhibition, % at 5.5 µM; AID 862; 0.89% of 190,000 active;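 active means inhibition above the mean inhibition across all screened compounds plus 3 SD, cut at about 44% in these data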;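 further: 0% = DMSO only wells and 100% = 100 µM nifuroxazide control wells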
HSP90 inh = blocks HSP90-mediated luciferase refolding in reticulocyte lysate. Rabbit reticulocyte lysate, luciferase refolding luminescence, 3 h. inhibition, % at 5.6 µM. 0.91% of 290,000 active. AID 1789;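 active means inhibition above the screen-wide mean plus 3 SD, computed separately per campaign, cut at about 16% in these data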;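 further: 0% = DMSO wells and 100% = 60 µM geldanamycin wells; inhibitors lower the luminescence because luciferase stays unfolded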
STAT1 inh = reduces IFN-gamma driven STAT1 reporter signal. NIH 3T3 STAT1-luciferase reporter, luminescence. inhibition, % at 5.5 µM. 0.35% of 200,000 active. AID 920;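 active means inhibition above a set limit, the mean inhibition across all tested compounds plus 3 SD, cut at about 34% in these data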;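 further: 0% = IFN-gamma with DMSO and 100% = IFN-gamma with 300 µM nifuroxazide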
STAT3 act = STAT3 signaling activation; 0.91% of 190,000 active; activation (% of control), % at 5.6 µM; U3A cells, IL-6 STAT3-luciferase reporter, luminescence; 100% = signal with IL-6 EC80 alone; AID 871;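 active means activation above the screen-wide mean of compound activation plus 3 SD, cut at about 130% in these data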;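 further: 0% = background luminescence of wells with medium and substrate only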
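Material: STAT3-luciferase reporter U3A cells. Controls: IL-6-treated wells, 100% activation. Read-out: % activation versus median of IL-6-stimulated wells. Probe or stimulus: IL-6 stimulus at 33 ng/mL final. Timing: compound 1 h, then IL-6 6 h at 37 °C. Signal: reporter luminescence signal.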
C8 TRAIL sens = caspase-8 TRAIL sensitization; NB7+C8 cells + TRAIL, ATPlite viability luminescence; inhibition (viability loss, TRAIL sensitization), % at 10 µM; 1% of 360,000 active;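 active means compounds causing at least 50% loss of cell viability in the single-dose screen, relative to plate controls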
PPC1 cytotox = kills PPC-1 cells; shares compounds with PPC-1+TRAIL kill; PPC-1 viability, ATPlite luminescence, overnight; cytotoxicity, % at 5 µM; 50% of 1,200 active; AID 1447;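 active means reconfirmed compounds whose average cytotoxicity reaches 50% or more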;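 further: 0% = DMSO-treated cells and 100% = wells holding medium but no cells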
HSP90 inh confirm = confirmation of HSP90 inhibitors | shares compounds with HSP90 inh | rabbit reticulocyte lysate, luciferase refolding luminescence, 3 h | inhibition, % at 5.9 µM | 64% of 2,300 active | AID 1846; in the data active means inhibition above about 18%;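 further: 0% = vehicle wells and 100% = reference inhibitor wells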
FLuc counter = counter-screen for HSP90 inhibitors: inhibitors of firefly luciferase; shares compounds with HSP90 inh; purified native firefly luciferase, luminescence; 48% of 2,300 active; inhibition, % at 5.9 µM;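 active means inhibition above the mean inhibition of all tested sample wells plus 3 SD, cut at about 10% in these data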;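 further: 0% = DMSO with luciferase and 100% = wells lacking luciferase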
Target sequence (P08659 whole entry, looked up): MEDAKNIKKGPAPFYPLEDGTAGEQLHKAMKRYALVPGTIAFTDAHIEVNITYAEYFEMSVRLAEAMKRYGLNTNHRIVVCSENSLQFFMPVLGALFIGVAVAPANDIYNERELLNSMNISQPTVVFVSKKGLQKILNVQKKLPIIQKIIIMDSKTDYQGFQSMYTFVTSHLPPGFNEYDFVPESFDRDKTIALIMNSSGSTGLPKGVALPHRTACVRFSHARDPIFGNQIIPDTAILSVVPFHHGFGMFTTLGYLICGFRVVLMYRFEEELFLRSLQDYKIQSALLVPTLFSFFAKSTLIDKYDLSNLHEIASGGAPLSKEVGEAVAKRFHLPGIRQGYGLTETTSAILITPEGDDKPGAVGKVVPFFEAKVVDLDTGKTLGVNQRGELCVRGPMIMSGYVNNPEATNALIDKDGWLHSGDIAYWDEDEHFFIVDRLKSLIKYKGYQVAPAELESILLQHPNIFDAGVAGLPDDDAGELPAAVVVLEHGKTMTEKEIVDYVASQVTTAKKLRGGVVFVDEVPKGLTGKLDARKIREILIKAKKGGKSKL
* hit, by the source's call; / = no result given. In the library only some 2.3% were active in any assay of this set; here they are far more common.

SMILES | PPC-1+TRAIL kill | STAT3 inh | HSP90 inh | STAT1 inh | STAT3 act | C8 TRAIL sens | others
Cc1ccc(C(=O)Nc2ccc(Cl)cc2C(=O)c2ccccc2)cc1 | / | 31 | 3 | 2 | 82 | 11
CCCC1(CCC)C(=O)NC(=Nc2ccccc2)NC1=O | 7 | -1 | 1 | 4 | 102 | 11
COC12C(COC(N)=O)C3=C(C(=O)C(C)=C(N)C3=O)N1CC1C2N1C (stereo not given) | 1 | / | 13 | / | / | -1
Cc1ccc(CN2CCCN(Cc3ccc(C)cc3)S2(=O)=O)cc1 | / | / | 18* | / | / | -17 | HSP90 inh confirm=7;FLuc counter=-1
CCOc1cccc(N2C(=O)/C(=C/c3ccco3)C(=O)NC2=S)c1 | / | / | 32* | / | / | -13 | HSP90 inh confirm=7;FLuc counter=19*
Cn1cc(C(=O)OCC(=O)NC2CCCC2)c2ccccc21 | / | / | / | / | / | -1
COc1ccc(N2C(=O)NC(=O)/C(=C\c3cn(C)c4ccccc34)C2=O)cc1 | / | / | 28* | / | / | -23 | HSP90 inh confirm=-1;FLuc counter=-4
COc1ccccc1N1CCN(Cc2ccccc2F)CC1 | 18 | 12 | 3 | 4 | 94 | -10 | PPC1 cytotox=8
C=C(C)CSc1nnc([C@@H](N)Cc2c[nH]c3ccccc23)o1 | -3 | 16 | 2 | 6 | 90 | -10
C=C1C(=O)O[C@@H]2C[C@@H](C)[C@@H]3C=CC(=O)[C@@]3(C)[C@@H](O)[C@H]12 | 60* | / | / | / | / | 77* | PPC1 cytotox=57*
Cc1cccc(-n2c(O)c(C=NCCN3CCCCC3)c(=O)[nH]c2=O)c1 | 11 | / | -1 | / | / | -18
COc1ccc(-n2nnnc2C(c2ccnc3ccccc23)N2CCC3(CC2)C(=O)NCN3c2ccccc2)cc1 (stereo not given) | / | / | / | / | / | 0
O=C(CCS(=O)(=O)c1ccc(Br)cc1)N1CCC2(CC1)OCCO2 | 8 | 14 | 78* | 48* | 94 | -1 | HSP90 inh confirm=-5;FLuc counter=-11
Cn1ccnc1P(=S)(c1nccn1C)N1CCOCC1 | 8 | 1 | -3 | -4 | 103 | 0 | PPC1 cytotox=-9
C=C(C=O)CC1CC(O)[C@]2(C)OC3CC4OC5C[C@]6(C)O[C@]7(C)CCC8OC9C[C@]%10(C)OC%11C(C)=CC(=O)OC%11CC%10OC9C[C@@H](C)C8OC7CC6O[C@]5(C)CC5OC5C4OC3CC2O1 (stereo not given in full) | 80* | / | 6 | -24 | / | 96* | PPC1 cytotox=78*
C[C@@H]1C[C@@H]([C@H](O)CC2CC(=O)NC(=O)C2)C(=O)[C@@H](C)C1 | / | / | / | / | / | 30
O=c1[nH]c(=S)n(-c2ccccc2)c(O)c1/C=N/N1CCCCC1c1cccnc1 (stereo not given) | 8 | / | -3 | / | / | -7
CN(C)c1ccc(/C=C/C=C/c2sc3ccccc3[n+]2C)cc1 | 45 | / | 1 | / | / | 33
CC(=O)OC[C@]12CCC(C)=C[C@H]1O[C@@H]1[C@H](O)[C@@H](OC(C)=O)[C@@]2(C)[C@]12CO2 | 65* | / | / | / | / | 89* | PPC1 cytotox=63*
COC1CC(OC2CCC3(C)C(CCC4C3CCC3(C)C(C5=CC(=O)OC5)C(OC(C)=O)CC43O)C2)OC(C)C1OC1OC(COC2OC(CO)C(O)C(O)C2O)C(O)C(O)C1O (stereo not given) | 48 | / | / | / | / | / | PPC1 cytotox=56*
CN(C)c1ccc(NC(=O)CN2C(=O)CN=C(c3ccccc3)c3cc(Cl)ccc32)cc1 | 12 | 2 | -3 | -2 | 106 | -8
CCC1(OC(=O)CN)C(=O)OCc2c1cc1n(c2=O)Cc2cc3ccccc3nc2-1 (stereo not given) | 30 | / | 4 | / | / | 31 | PPC1 cytotox=28
Clc1cccc(NC2=NCCS2)c1 | / | / | / | / | / | -12
CC(N)Cc1c[nH]c2cc3c(cc12)OCCO3 (stereo not given) | 32 | 3 | -1 | 6 | 101 | -4
O=c1c2ccccc2nc(N2CCCC2)n1-c1ccc(Cl)cc1 | 25 | 16 | -6 | 4 | 91 | 8
SMILES | PPC-1+TRAIL kill | STAT3 inh | HSP90 inh | STAT1 inh | STAT3 act | C8 TRAIL sens | others
COc1ccc(N2CC2c2ccncc2)cc1 (stereo not given) | 14 | -1 | -2 | -10 | 105 | -5
CCC1C(C#N)=C(N)Oc2c1c(=O)oc1ccccc21 (stereo not given) | / | / | -3 | / | / | -10
Cc1ccc(-n2c(C)nc3ccccc3c2=O)c(C)c1 | 14 | / | 3 | / | / | 7
NC(=S)c1cn(C2OC(CO)C(O)C2O)c2ncnc(N)c12 (stereo not given) | 55* | / | 3 | / | / | 67* | PPC1 cytotox=55*
COc1ccc(CCNC2(C#N)CCCCC2)cc1OC | / | / | / | / | / | -5
Cc1ccc(OCCOc2cccc(C=C3C(=O)NC(=O)NC3=O)c2)cc1 | / | / | 30* | / | / | 14 | HSP90 inh confirm=45*;FLuc counter=14*
Cc1cccc(CN2CCCN(Cc3ccc(Cl)cc3)S2(=O)=O)c1 | / | / | 0 | / | / | -4
C[N+]1(C)[C@@H]2CC[C@H]1CC(OC(=O)C(c1ccccc1)c1ccccc1)C2 (stereo not given in full) | / | / | -1 | / | / | -15
CCc1ccc(N2C(=O)NC(=O)/C(=C/c3cccn3CCOc3ccc(C)cc3)C2=O)cc1 | -5 | -18 | 4 | -18 | 110 | -8
COc1ccccc1OCCCn1cc(C=O)c2ccccc21 | 6 | 31 | 18* | -19 | 76 | 15 | HSP90 inh confirm=22*;FLuc counter=-18
CCCCCCOc1ccc(CN2CCN(CC)CC2)cc1 | 18 | -5 | 30* | -5 | 109 | 6 | HSP90 inh confirm=25*;FLuc counter=8
CCN1/C(=C\C=C\C2=[N+](CC)c3ccccc3C2(C)C)C(C)(C)c2ccccc21 | 55* | 100* | 6 | 56* | 16 | 77* | PPC1 cytotox=60*
CN(C)C(=O)Oc1ccc(-c2cn3cc(Cl)ccc3n2)cc1 | 54* | 42 | 33* | -47 | 66 | 76* | HSP90 inh confirm=34*;FLuc counter=21*
COC(=O)C1=C(c2cccc(C#N)c2)C[C@@H]2CC[C@H]1N2C(=O)N1CCC(O)CC1 | / | / | / | / | / | 0
COc1cc(C(c2c(C)[nH]n(-c3ccccc3)c2=O)c2c(C)[nH]n(-c3ccccc3)c2=O)cc(OC)c1OC | / | 0 | 56* | 8 | 107 | -5 | HSP90 inh confirm=-9;FLuc counter=-4
COC(=O)C(C)Oc1cc(C)cc2oc(=O)c3c(c12)CCCC3 (stereo not given) | 0 | 16 | 3 | 6 | 91 | 34 | PPC1 cytotox=15
CCOC(=O)C1CCN(/C=C2/C(=O)NC(=O)N(c3ccc(OCC)cc3)C2=O)CC1 | 10 | 2 | 24* | 2 | 102 | 5 | HSP90 inh confirm=-2;FLuc counter=-5
